Experimental data published in ChEMBL document CHEMBL4004856, “Synthesis of new heterocyclic compounds based on pyrazolopyridine scaffold and evaluation of their neuroprotective potential in MPP+-induced neurodegeneration” (Eur J Med Chem, 2017).
Activity calls are given as the source filed them. No cut-off for these calls is given here.

Experiments:
SH-SY5Y [1] = assay: Cytotoxicity against human SH-SY5Y cells assessed as reduction in cell viability up to 20 uM up to 24 hrs by MTT assay; format: cell-based
In short: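 SH-SY5Y cells in DMEM with 10% FBS and penicillin/streptomycin at 37°C, 5% CO2, seeded 2x10³ cells/well and left to adhere 24 h. Compounds (5, 10, 20 μM, in DMSO) were added for 3, 6 and 24 h. MTT was then added (0.5 mg/ml final) for 3 h, and formazan was dissolved in DMSO and read at 570/630 nm. Values are relative to vehicle control.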

SH-SY5Y [2] = assay: Neuroprotective activity against MPP+-induced toxicity in human SH-SY5Y cells assessed as increase in cell viability at 5 uM preincubated for 1 hr followed by MPP+ addition measured up to 24 hrs by MTT assay relative to control; format: functional
In short: (§1)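 SH-SY5Y cells seeded 2x10³/well and left to adhere 24 h. Compounds (5–20 μM, DMSO) were added 1 h before 2 mM MPP⁺ for 24 h at 37°C, 5% CO2. Viability was read by MTT (0.5 mg/ml final, 3 h), DMSO solubilisation and absorbance at 570/630 nm, expressed as % of vehicle control. Mean ± SD, n = 5.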

SH-SY5Y [3] = assay: Neuroprotective activity against MPP+-induced toxicity in human SH-SY5Y cells assessed as increase in cell viability at 10 to 20 uM preincubated for 1 hr followed by MPP+ addition measured up to 24 hrs by MTT assay relative to control; format: functional; in short: as §1
SH-SY5Y [4] = assay: Neuroprotective activity against MPP+-induced toxicity in human SH-SY5Y cells assessed as increase in cell viability preincubated for 1 hr followed by MPP+ addition measured up to 24 hrs by MTT assay; format: functional, cell-based; in short: as §1
SH-SY5Y [5] = assay: Neuroprotective activity against MPP+-induced toxicity in human SH-SY5Y cells assessed as increase in Bcl2 protein expression level preincubated for 1 hr followed by MPP+ addition measured up to 12 hrs by Western blot method
SH-SY5Y [6] = assay: Neuroprotective activity against MPP+-induced toxicity in human SH-SY5Y cells assessed as increase in Bcl-xl protein level at 1 uM preincubated for 1 hr followed by MPP+ addition measured up to 12 hrs by Western blot method; format: functional, cell-based
In short: (§2)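 SH-SY5Y cells seeded 5x10⁵/well and left to adhere 24 h. Compounds (1 or 5 μM) were added 1 h before 2 mM MPP⁺ for 12 h. Lysates in RIPA-type buffer; 10 μg protein run on 10% SDS gels and blotted to PVDF. Blots were probed with rabbit anti-bax, Bcl-2, Bcl-xl or caspase-3 (cleaved p17/p19) antibodies and detected by chemiluminescence. Densitometry was normalised to β-actin. Mean ± SD, n = 3.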

SH-SY5Y [7] = assay: Neuroprotective activity against MPP+-induced toxicity in human SH-SY5Y cells assessed as decrease in Bax protein expression level preincubated for 1 hr followed by MPP+ addition measured up to 12 hrs by Western blot method; format: functional, cell-based; in short: as §2
SH-SY5Y [8] = assay: Neuroprotective activity against MPP+-induced toxicity in human SH-SY5Y cells assessed as increase in Bcl2 protein expression level at 1 uM preincubated for 1 hr followed by MPP+ addition measured up to 12 hrs by Western blot method
SH-SY5Y [9] = assay: Neuroprotective activity against MPP+-induced toxicity in human SH-SY5Y cells assessed as ratio of Bax to beta-actin protein expression level at 1 uM preincubated for 1 hr followed by MPP+ addition measured up to 12 hrs by Western blot method (reference value: 1.26); format: functional; in short: as §2
SH-SY5Y [10] = assay: Neuroprotective activity against MPP+-induced toxicity in human SH-SY5Y cells assessed as ratio of Bcl2 to beta-actin protein expression level at 5 uM preincubated for 1 hr followed by MPP+ addition measured up to 12 hrs by Western blot method (reference value: 2.84 +/- 0.02); format: functional; in short: as §2
SH-SY5Y [11] = assay: Neuroprotective activity against MPP+-induced toxicity in human SH-SY5Y cells assessed as decrease in caspase-3 activation at 1 uM preincubated for 1 hr followed by MPP+ addition measured up to 12 hrs by Western blot method; format: functional, cell-based; in short: as §2
SH-SY5Y [12] = assay: Neuroprotective activity against MPP+-induced toxicity in human SH-SY5Y cells assessed as decrease in caspase-3 activation at 5 uM preincubated for 1 hr followed by MPP+ addition measured up to 12 hrs by Western blot method; format: functional, cell-based; in short: as §2
SH-SY5Y [13] = assay: Neuroprotective activity against MPP+-induced toxicity in human SH-SY5Y cells assessed as ratio of Bax to beta-actin protein expression level at 5 uM preincubated for 1 hr followed by MPP+ addition measured up to 12 hrs by Western blot method (reference value: 1.26); format: functional; in short: as §2
SH-SY5Y [14] = assay: Neuroprotective activity against MPP+-induced toxicity in human SH-SY5Y cells assessed as increase in Bcl-xl protein level by measuring ratio of Bcl-xl to beta actin level at 5 uM preincubated for 1 hr followed by MPP+ addition measured up to 12 hrs by Western blot method (reference value: 0.27 +/- 0.001); format: functional; in short: as §2
SH-SY5Y [15] = assay: Neuroprotective activity against MPP+-induced toxicity in human SH-SY5Y cells assessed as increase in cell viability at 20 uM preincubated for 1 hr followed by MPP+ addition measured up to 24 hrs by MTT assay relative to control; format: functional; in short: as §1
SH-SY5Y [16] = assay: Neuroprotective activity against MPP+-induced toxicity in human SH-SY5Y cells assessed as increase in cell viability at 5 to 10 uM preincubated for 1 hr followed by MPP+ addition measured up to 24 hrs by MTT assay relative to control; format: functional; in short: as §1

| Compound | Activity (SH-SY5Y [1]) | Activity (SH-SY5Y [2]) | Activity (SH-SY5Y [3]) | Activity (SH-SY5Y [4]) | Activity (SH-SY5Y [5]) | Activity (SH-SY5Y [6]) | Activity (SH-SY5Y [7]) | Activity (SH-SY5Y [8]) | Ratio (SH-SY5Y [9]) | Ratio (SH-SY5Y [10]) | Activity (SH-SY5Y [11]) | Activity (SH-SY5Y [12]) | Ratio (SH-SY5Y [13]) | Ratio (SH-SY5Y [14]) | Activity (SH-SY5Y [15]) | Activity (SH-SY5Y [16]) |
| --- | --- | --- | --- | --- | --- | --- | --- | --- | --- | --- | --- | --- | --- | --- | --- | --- |
| Cc1cccc(-c2c(C)nc3c(c(C)nn3-c3ccccc3)c2C)c1 | Non-Toxic | 20 - 30% | 10 - 20% | Dose-dependent effect | – | – | – | – | – | – | – | – | – | – | – | – |
| Cc1ccccc1-c1c(C)nc2c(c(C)nn2-c2ccccc2)c1C | Non-Toxic | 20 - 30% | 10 - 20% | Dose-dependent effect | – | – | – | – | – | – | – | – | – | – | – | – |
| Cc1nc2c(c(C)nn2-c2ccccc2)c(C)c1Br | Non-Toxic | 20 - 30% | 10 - 20% | Dose-dependent effect | – | – | – | – | – | – | – | – | – | – | – | – |
| Cc1nc2c(c(C)nn2-c2ccccc2)c(C)c1-c1ccc(C=O)cc1 | Non-Toxic | 20 - 30% | 10 - 20% | Dose-dependent effect | Dose-dependent effect | Active | Dose-dependent effect | inactive | 0.86 | 2.63 | Active | Active | 0.49 - 1.03 | – | – | – |
| Cc1nc2c(c(C)nn2-c2ccccc2)c(C)c1-c1cccc(C#N)c1 | Non-Toxic | 20 - 30% | 10 - 20% | Dose-dependent effect | – | – | – | – | – | – | – | – | – | – | – | – |
| Cc1nc2c(c(C)nn2-c2ccccc2)c(C)c1-c1ccc([N+](=O)[O-])cc1 | Non-Toxic | 20 - 30% | 10 - 20% | Dose-dependent effect | Dose-dependent effect | Active | Dose-dependent effect | inactive | 0.75 | 3.22 | Active | inactive | 0.49 - 1.03 | – | – | – |
| Cc1nc2c(c(C)nn2-c2ccccc2)c(C)c1-c1ccc(N(C)C)cc1 | Non-Toxic | 20 - 30% | 10 - 20% | Dose-dependent effect | – | – | – | – | – | – | – | – | – | – | – | – |
| CCOC(=O)c1ccc(-c2c(C)nc3c(c(C)nn3-c3ccccc3)c2C)cc1 | Non-Toxic | 20 - 30% | 10 - 20% | Dose-dependent effect | – | – | – | – | – | – | – | – | – | – | – | – |
| Cc1nc2c(c(C)nn2-c2ccccc2)c(C)c1-c1ccc(C(F)(F)F)cc1 | Non-Toxic | 20 - 30% | 10 - 20% | Dose-dependent effect | Dose-dependent effect | Active | Dose-dependent effect | inactive | 0.85 | 0.85 | Active | inactive | 0.49 - 1.03 | 0.28 | – | – |
| Cc1ccc(-c2c(C)nc3c(c(C)nn3-c3ccccc3)c2C)cc1 | Non-Toxic | 20 - 30% | 10 - 20% | Dose-dependent effect | Dose-dependent effect | Active | Dose-dependent effect | inactive | 1.11 | 3.62 | Active | Active | 0.49 - 1.03 | – | – | – |
| Cc1nc2c(c(C)nn2-c2ccccc2)c(C)c1-c1ccc(Cl)cc1 | Non-Toxic | – | – | Dose-dependent effect | Dose-dependent effect | Active | Dose-dependent effect | inactive | 0.78 | 0.39 | Active | – | 0.49 - 1.03 | – | 10 - 20% | 20 - 30% |
| COc1ccc(-c2c(C)nc3c(c(C)nn3-c3ccccc3)c2C)cc1 | Non-Toxic | 20 - 30% | 10 - 20% | Dose-dependent effect | – | – | – | – | – | – | – | – | – | – | – | – |
| Cc1nc2c(c(C)nn2-c2ccccc2)c(C)c1-c1cccs1 | Non-Toxic | 20 - 30% | 10 - 20% | Dose-dependent effect | Dose-dependent effect | Active | Dose-dependent effect | inactive | 0.76 | 4.33 | Active | – | 0.49 - 1.03 | – | – | – |
| Cc1nc2c(c(C)nn2-c2ccccc2)c(C)c1-c1ccc(F)nc1 | Non-Toxic | – | – | Dose-dependent effect | – | – | – | – | – | – | – | – | – | – | 10 - 20% | 20 - 30% |
| Cc1nc2c(c(C)nn2-c2ccccc2)c(C)c1-c1ccccc1 | Non-Toxic | 20 - 30% | 10 - 20% | Dose-dependent effect | – | – | – | – | – | – | – | – | – | – | – | – |
